Test results published in ChEMBL document CHEMBL3352796, “Enantioselective Synthesis and Profiling of Two Novel Diazabicyclooctanone β-Lactamase Inhibitors” (ACS Med Chem Lett, 2014).

Experiments:
[1] = Hydrolytic solution stability in pH 7.4 aqueous phosphate buffer at 70 degC by HPLC-UV method; format: physicochemical
How it was run: (§1)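 Compound held in aqueous phosphate buffer, pH 7.4, at 37 °C or 70 °C. Hydrolytic stability is reported as half-life in hours.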

[2] = Inhibition of Enterobacter cloacae KPC-2 pre-incubated with enzyme for 5 mins before nitrocefin substrate addition by colorimetric assay
Klebsiella pneumoniae [3] = test: Inhibition of Klebsiella pneumoniae CTX-M-15 pre-incubated with enzyme for 5 mins before nitrocefin substrate addition by colorimetric assay
Klebsiella pneumoniae [4] = test: Inhibition of Klebsiella pneumoniae OXA-48 pre-incubated with enzyme for 5 mins before nitrocefin substrate addition by colorimetric assay
[5] = Inhibition of Pseudomonas aeruginosa AmpC pre-incubated with enzyme for 5 mins before nitrocefin substrate addition by colorimetric assay
[6] = Hydrolytic solution stability in pH 7.4 aqueous phosphate buffer at 37 degC by HPLC-UV method; format: physicochemical; how it was run: as §1

half-life [1] [h]	IC50 [2] [µM]	IC50 (Klebsiella pneumoniae [3]) [µM]	IC50 (Klebsiella pneumoniae [4]) [µM]	IC50 [5] [µM]	half-life [6] [h]	SMILES
8.2	0.85	0.14	1.3	4.5	112	NC(=O)[C@@H]1[C@@H]2C[C@@H]2[C@@H]2CN1C(=O)N2OS(=O)(=O)[O-].[Na+]
> 264	6.7	0.48	28	2	–	NC(=O)[C@@H]1[C@H]2C[C@H]2[C@@H]2CN1C(=O)N2OS(=O)(=O)[O-].[Na+]

SMILES	half-life [1] [h]	IC50 [2] [µM]	IC50 (Klebsiella pneumoniae [3]) [µM]	IC50 (Klebsiella pneumoniae [4]) [µM]	IC50 [5] [µM]	half-life [6] [h]
C[C@]1(Cn2ccnn2)[C@H](C(=O)O)N2C(=O)C[C@H]2S1(=O)=O [TAZOBACTAM]	7.7	39	< 0.007	3.6	3.4	–
